According to article PMC7867784 (Translational Lung Cancer Research, 2021):
Values joined by “and” are separate entries in the source; they are usually repeats but may differ in a detail not shown here. Equal values may be shown once. Read-outs that look alike come from different tables or passages of the source.

Columns and labels:
RET-rearranged NSCLC [1] = test: ALL-RET phase 1/2 trial: antitumor efficacy; assay type: in vivo, human
In short: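 Patients with RET-rearranged NSCLC confirmed by at least 2 of 3 methods (multiplex RT-PCR, break-apart FISH, targeted NGS), previously treated with ≥1 chemotherapy regimen, ECOG PS 0–2, with measurable lesions. The test compound was given BID in 21-day cycles until respite, dose reduction or discontinuation criteria were met. Response was assessed by RECIST v1.1 on central review. DCR was defined as CR+PR+SD lasting at least 8 weeks.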

[2] = test system: RET-fusion positive NSCLC cells; settings: cited from earlier work
[3] = cited from earlier work; for Cmax: AF-002JG study; for AUC0-10: global study
RET-rearranged NSCLC [4] = settings: 600 mg BID, non-Japanese RET rearrangement NSCLC, out of 8 patients; cited from earlier work
[5] = 450 mg BID, 25 RET-TKI-naïve patients
[6] = 450 mg BID, RET-TKI-naïve (n=25)
[7] = 450 mg BID, of 25 RET-TKI-naïve patients

For `CCc1cc2c(cc1N1CCC(N3CCOCC3)CC1)C(C)(C)c1[nH]c3cc(C#N)ccc3c1C2=O` [alectinib], the “patients who could continue treatment for more than 1 year” value (RET-rearranged NSCLC [1]; 450 mg BID) was 5, the “DCR (disease control rate, at 8 weeks)” value (RET-rearranged NSCLC [1]; [5]) was 52% and the “patients with disease stabilization for more than 1 year” value (RET-rearranged NSCLC [1]; [5]) was 5. For the same molecule, the “patients with disease stabilization for more than 1 year, percent” value (RET-rearranged NSCLC [1]; [5]) was 20%, the “ORR (objective/overall response rate)” value (RET-rearranged NSCLC [1]; 450 mg BID, 25 RET-TKI-naïve patients, central review) was 4% and the “median PFS” value (RET-rearranged NSCLC [1]; 450 mg BID, 25 RET-TKI-naïve patients, 95% CI 2.0–5.4) was 3.4 months. The “median OS” value (RET-rearranged NSCLC [1]; 450 mg BID, 25 RET-TKI-naïve patients, 95% CI 5.4–NE) was 19.0 months and 19 months, the “Best overall response NE (not evaluated), %” value (RET-rearranged NSCLC [1]; [6]) was 8% and the “Best overall response PD, %” value (RET-rearranged NSCLC [1]; [6]) was 40%. For the same molecule, the “Best overall response PR, %” value (RET-rearranged NSCLC [1]; [6]) was 4%, the “Best overall response SD, %” value (RET-rearranged NSCLC [1]; [6]) was 48% and the “patients with disease control at 8 weeks” value (RET-rearranged NSCLC [1]; [7]) was 13. The “patients with objective response” value (RET-rearranged NSCLC [1]; [7]) was 1, the “treatment duration of the patient who showed PR” value (RET-rearranged NSCLC [1]; one patient with KIF5B-RET, phase 2, 450 mg BID) was ~2 years and the “activity against RET-rearranged NSCLC (conclusion)” value (RET-rearranged NSCLC [1]; phase 1/2, Japanese patients) was “limited activity”. For the same molecule, the “growth of RET-rearranged tumor cells” value ([2]; in vitro and in vivo, pre-clinical studies) was “inhibit the growth”, the IC50 ([2]; read-out: IC50 in RET-fusion positive NSCLC cells) was < 300 nM and the Cmax ([3]; 460 mg BID) was 618 ± 165 ng/mL. The AUC0-10 ([3]; 460 mg BID) was 4,980±1,340 ng·h/mL, the Cmax ([3]; 600 mg BID) was 676 ± 186 ng/mL and the AUC0-10 ([3]; 600 mg BID) was 5,400±1,400 ng·h/mL. For the same molecule, the “patients with PR” value (RET-rearranged NSCLC [4]) was 4.
